# Measured values: ChEMBL document CHEMBL5712908, “A genome-wide RNAi screen reveals essential therapeutic targets of breast cancer stem cells” (2019)
# The source made the active and inactive calls. The rule behind the calls is not given here.
# How the values were obtained:
# Breast cancer cell line [1] = experiment: Synergistic apoptosis activity in patient-derived breast cancer cells orthotopically xenografted in NSG mouse model of PDX assessed as increase in cleaved caspase-3 at 50 mg/kg, ip 5 out of 7 for 2 weeks cotreated with salinomycin by Immunostaining analysis; assay type: functional, organism-based; details: Homo sapiens
# Method in brief: (§1)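 Paraffin sections of treated PDX tumours deparaffinised and subjected to antigen retrieval in citrate buffer pH 6. Peroxidase staining with ready-to-use Ki67 or cleaved caspase-3 antibody, DAB substrate, haematoxylin counterstain. Proportion of positive cells quantified; n = 3; t-test.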
# SUM149PT [2] = experiment: Antitumor activity against human SUM149 cells assessed as K-score by measuring ALDHbr cells by LSR2 cytometer; assay type: functional
# Method in brief: (§2)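 Cell lines exposed for 72 h in adherent culture to a range of concentrations centred on the MTS-derived IC50. ALDHbr proportion measured by ALDEFLUOR flow cytometry (LSR2). K-score is the linear regression coefficient, on log10-transformed doses, between the untreated condition and the dose predicted to give a 50% decrease or increase in ALDHbr proportion versus control.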
# Breast cancer cell line [3] = experiment: Synergistic antitumor activity against human reimplanted CRCM494 negative breast cancer cells orthotopically xenografted in NSG mouse model of PDX assessed as reduction tumor volume at 50 mg/kg, ip 5 out of 7 for 2 weeks cotreated with salinomycin by limiting dilation analysis; assay type: functional, organism-based
# Breast cancer cell line [4] = experiment: Synergistic antitumor activity against human CRCM404 negative breast cancer cells orthotopically xenografted in NSG mouse model of PDX assessed as reduction in tumor volume at 50 mg/kg, ip 5 out of 7 for 2 weeks cotreated with salinomycin; assay type: functional, organism-based
# Method in brief: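 Orthotopic PDX in NSG mice, 100,000 cells per fat pad, two pads per mouse; treatment from ~80 mm³ tumours with salinomycin i.p. 3 mg/kg daily 14 days, JQ1 i.p. 50 mg/kg 5 of 7 days for 2 weeks, or combination, against placebo DMSO/HPCD 10% (1:9). Tumour growth monitored; n = 10 tumours per group.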
# [5] = Antitumor activity against human BrCa-MZ-01 cells assessed as K-score by measuring ALDHbr cells by LSR2 cytometer; assay type: functional; method in brief: as §2
# Breast cancer cell line [6] = experiment: Antitumor activity against patient-derived breast cancer cells orthotopically xenografted in NSG mouse model of PDX assessed as reduction in Ki67 cells at 50 mg/kg, ip 5 out of 7 for 2 weeks by Immunostaining analysis; assay type: functional, organism-based; details: Homo sapiens
# Method in brief: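 Paraffin sections of PDX tumours from 2-week-treated mice. Citrate pH 6 antigen retrieval, then Ki67 immunoperoxidase staining with DAB and haematoxylin counterstain. Proportion of Ki67+ cells quantified; n = 3; t-test.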
# SUM-159-PT [7] = experiment: Synergistic anticancer activity against human SUM159 cells assessed as decrease in secondary tumor sphere formation at 62 nM incubated for 72 hrs in presence of salinomycin by Extreme limiting dilution analysis; assay type: functional
# Method in brief: (§3)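 72 h adherent pretreatment (Sal/JQ1 62 nM/62 nM; docetaxel added at 2 nM where used), then single cells plated in ultra-low attachment 96-well plates in serum-free mammary epithelium basal medium at 25/10/5/3/2/1 cells/well (18–36 wells/condition). Wells with ≥1 sphere after 10 days scored positive; sphere-forming frequency by ELDA. Secondary spheres from dissociated primary spheres. n = 4; pairwise chi-square.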
# Breast cancer cell line [8] = experiment: Synergistic antitumor activity against human CRCM494 negative breast cancer cells orthotopically xenografted in NSG mouse model of PDX assessed as reduction ALDHbr cells at 50 mg/kg, ip 5 out of 7 for 2 weeks cotreated with salinomycin by LSR2 cytometer analysis; assay type: functional
# SUM-159-PT [9] = experiment: Synergistic anticancer activity against human SUM159 cells at 500 nM incubated for 72 hrs in presence of salinomycin by ALDEFLUOR staining based flow cytometric analysis; assay type: functional, cell-based
# Breast cancer cell line [10] = experiment: Antitumor activity against human CRCM434 negative breast cancer cells orthotopically xenografted in NSG mouse model of PDX assessed as reduction ALDHbr cells at 50 mg/kg, ip 5 out of 7 for 2 weeks by LSR2 cytometer analysis; assay type: functional, organism-based
# Method in brief: (§4)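 Chemo-naïve triple-negative PDX cells injected at 100,000 per fat pad, two fat pads per NSG mouse. At ~80 mm³ tumours, mice received i.p. 3 mg/kg daily for 14 days or 50 mg/kg 5 of 7 days for 2 weeks; placebo was DMSO/HPCD 10% (1:9). Five mice (10 tumours) per group. Tumour growth monitored; after 2 weeks tumours dissociated, mouse cells excluded via anti-H2Kd, ALDHbr measured by ALDEFLUOR flow cytometry and normalised to vehicle.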
# SUM149PT [11] = experiment: Anticancer activity against human SUM149 cells assessed as ALDHbr cells at 1 mM by LSR2 cytometer (reference value: 4.8%); assay type: functional; design: dose or concentration left out as unconfirmed
# Breast cancer cell line [12] = experiment: Synergistic apoptosis activity in patient-derived breast cancer cells orthotopically xenografted in NSG mouse model of PDX assessed as increase in cleaved caspase-3 at 50 mg/kg, ip 5 out of 7 for 2 weeks by Immunostaining analysis; assay type: functional, organism-based; details: Homo sapiens; method in brief: as §1
# Breast cancer cell line [13] = experiment: Antitumor activity against human CRCM494 negative breast cancer cells orthotopically xenografted in NSG mouse model of PDX assessed as reduction ALDHbr cells at 50 mg/kg, ip 5 out of 7 for 2 weeks by LSR2 cytometer analysis; assay type: functional, organism-based; method in brief: as §4
# Breast cancer cell line [14] = experiment: Synergistic antitumor activity against human reimplanted CRCM404 negative breast cancer cells orthotopically xenografted in NSG mouse model of PDX assessed as reduction tumor volume at 50 mg/kg, ip 5 out of 7 for 2 weeks cotreated with salinomycin by limiting dilation analysis; assay type: functional, organism-based
# SUM-159-PT [15] = experiment: Synergistic anticancer activity against human SUM159 cells assessed as decrease in docetaxel induced primary tumor sphere formation at 62 nM incubated for 72 hrs in presence of salinomycin by Extreme limiting dilution analysis; assay type: functional, cell-based; method in brief: as §3
# MDA-MB-436 = experiment: Antitumor activity against human MDA-MB-436 cells assessed as K-score by measuring ALDHbr cells by LSR2 cytometer; assay type: functional; method in brief: as §2
# Breast cancer cell line [16] = experiment: Synergistic antitumor activity against patient-derived breast cancer cells orthotopically xenografted in NSG mouse model of PDX assessed as reduction in Ki67 cells at 50 mg/kg, ip 5 out of 7 for 2 weeks cotreated with salinomycin by Immunostaining analysis; assay type: functional, organism-based; details: Homo sapiens; method in brief: as §1
# SUM-159-PT [17] = experiment: Induction of apoptosis in human SUM159 cells expressing ALDH upto 100 uM incubated for 72 hrs by ALDEFLUOR/YO-PRO-3/ Hoechst 33342 staining based high content imaging microscopic analysis; assay type: functional, cell-based
# Method in brief: (§5)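 SUM159 at 3,000 cells/well on collagen plates, dosed at 6, 24 and 48 h post-seeding; 0.1% DMSO negative control, cisplatin positive control. At 72 h stained 30 min at 37°C with ALDEFLUOR, YO-PRO-3 and Hoechst 33342, then imaged ice-cold. YO-PRO-3-positive nuclei (above untreated signal) counted over total cells, per ALDHbr/ALDH- subpopulation; n = 6.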
# SUM-159-PT [18] = experiment: Induction of apoptosis in human SUM159 cells expressing ALDHbr upto 100 uM incubated for 72 hrs by ALDEFLUOR/YO-PRO-3/ Hoechst 33342 staining based high content imaging microscopic analysis; assay type: functional, cell-based; method in brief: as §5
# SUM-159-PT [19] = experiment: Antitumor activity against human SUM159 cells assessed as K-score by measuring ALDHbr cells by LSR2 cytometer; assay type: functional; method in brief: as §2
compound,measurement,setting,value
Cc1sc2c(c1C)C(c1ccc(Cl)cc1)=N[C@@H](CC(=O)OC(C)(C)C)c1nnc(C)n1-2,Activity,Breast cancer cell line [1],inactive
same,Activity,SUM149PT [2],-0.13
same,Activity,Breast cancer cell line [3],Active
same,Activity,Breast cancer cell line [4],Active
same,Activity,[5],-0.03
same,Activity,Breast cancer cell line [6],Active
same,fold change (FC),SUM-159-PT [7],5.4
same,fold change (FC),Breast cancer cell line [8],2
same,Activity,SUM-159-PT [9],inactive
same,Activity,Breast cancer cell line [10],Active
same,Activity,SUM149PT [11],1.2%
same,Activity,Breast cancer cell line [12],inactive
same,Activity,Breast cancer cell line [13],Active
same,Activity,Breast cancer cell line [14],Active
same,Activity,SUM-159-PT [15],Active
same,Activity,MDA-MB-436,-0.15
same,Activity,Breast cancer cell line [16],Active
same,Activity,SUM-159-PT [17],Active
same,Activity,SUM-159-PT [18],Active
same,Activity,SUM-159-PT [19],-0.2
